Compound activity: PubChem BioAssay, several laboratories
Shown are actives, neighbours in structure and some others; about 2.2% of the full set was active somewhere.
EBI2 antag – EBI2 (human) antagonism; P32249; inhibition, % at 5 µM; EBI2 beta-arrestin recruitment, luminescence, 7a,25-OHC stimulated; actives 0.81% (n = 360,000); in the data active = inhibition above about 38%;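 note: enzyme fragment complementation signal reports receptor beta-arrestin coupling in cells; 0% = agonist plus DMSO wells and 100% = wells without agonist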
CXCR6 block – blocks human CXCR6 beta-arrestin recruitment. O00574. CHO-K1 PathHunter CXCR6 beta-arrestin, luminescence. inhibition, % at 20 µM. actives 0.36% (n = 360,000); in the data active = inhibition above about 34%, passing the limit was not always enough;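 note: antagonist mode with CXCL16 agonist at 10 nM final; 0% = 10 nM CXCL16 with DMSO and 100% = unstimulated wells without agonist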
Target sequence (O00574 whole entry, looked up): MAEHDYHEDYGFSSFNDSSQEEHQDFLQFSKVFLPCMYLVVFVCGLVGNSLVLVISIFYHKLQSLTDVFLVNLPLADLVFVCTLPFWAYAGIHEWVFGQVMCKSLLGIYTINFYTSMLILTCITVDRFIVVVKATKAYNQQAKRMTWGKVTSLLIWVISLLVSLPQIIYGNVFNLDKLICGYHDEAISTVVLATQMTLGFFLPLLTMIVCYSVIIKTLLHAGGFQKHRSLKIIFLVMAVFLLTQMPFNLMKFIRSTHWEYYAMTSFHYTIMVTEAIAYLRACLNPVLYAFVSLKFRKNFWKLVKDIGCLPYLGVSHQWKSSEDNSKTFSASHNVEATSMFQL
CCR6 antagonist – antagonists of human CCR6 receptor | CHO-K1 CCR6 PathHunter beta-arrestin, luminescence, CCL20-stimulated | inhibition, % at 20 µM | actives 0.49% (n = 340,000);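 active = compounds whose inhibition of the agonist-driven luminescence signal at 20 µM reaches about 50%, limit read from the data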;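 note: cells stimulated with CCL20 at 14 nM final; plate controls were DMSO with CCL20 for no effect and DMSO without agonist for full effect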
APJ antag – antagonists of human APJ apelin receptor; AID 2521; CHO-K1 APJ beta-arrestin complementation, luminescence; P35414; inhibition, % at 20 µM; actives 0.32% (n = 330,000);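 active = inhibition above about 40% at 20 µM, limit read from the data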;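 note: cells challenged with 10 nM apelin-13 agonist together with compound; plate controls were apelin-13 plus DMSO wells for no effect and DMSO wells lacking apelin-13 for full effect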
Target sequence (P35414 whole entry, looked up): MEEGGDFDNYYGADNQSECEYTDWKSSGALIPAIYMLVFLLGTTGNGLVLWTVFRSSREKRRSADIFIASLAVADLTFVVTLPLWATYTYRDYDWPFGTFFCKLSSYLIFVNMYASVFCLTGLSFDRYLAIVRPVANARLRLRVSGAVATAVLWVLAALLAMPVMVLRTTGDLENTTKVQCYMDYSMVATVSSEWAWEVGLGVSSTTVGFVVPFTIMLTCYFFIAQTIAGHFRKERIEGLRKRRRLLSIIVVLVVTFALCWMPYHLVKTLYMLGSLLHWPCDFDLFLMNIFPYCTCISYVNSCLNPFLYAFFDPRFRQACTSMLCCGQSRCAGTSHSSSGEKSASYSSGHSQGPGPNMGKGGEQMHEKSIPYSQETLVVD
m5-HT2A agonist – activates the mouse 5-HT2A serotonin receptor. P35363. CHO-K1 mHTR2A beta-arrestin complementation, luminescence; percent of 30 µM serotonin response. activation, % at 7.6 µM. actives 0.66% (n = 360,000). AID 624169;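 active = activation above a run cutoff, the mean activation of all tested compounds plus 3 SD, cut at about 14% in these data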;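 note: 0% = plate median of compound wells and 100% = 30 µM serotonin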
APJ ag – activates the human apelin receptor APJ; activation, % at 20 µM; P35414; actives 0.11% (n = 330,000); AID 2520; CHO-K1 APJ PathHunter beta-arrestin, luminescence; 0% DMSO wells, 100% apelin;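 active = activation more than six SD over the plate average, tested at 20 µM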;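 note: 0% = DMSO alone and 100% = apelin-13 at 10 nM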
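assay system = CHO-K1 APJ beta-arrestin complementation cell line | input = cell density 1000 per well | dosing = compound 20 µM once, DMSO 1% | timing = compound 90 min 25 °C, reagent 1 h | measured by = luminescence from split beta-galactosidase complementation, Galacton Star/Emerald II substrate | read-out basis = APJ agonist activity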
EBI2 antag conf – EBI2 (human) antagonism, single concentration confirmation; shares compounds with EBI2 antag; EBI2 beta-arrestin luminescence, 7a,25-OHC antagonism; inhibition, % at 5 µM; actives 29% (n = 2,400);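 active = inhibition of at least 50%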
EBI2 agonist – counter-screen for EBI2 antagonists: EBI2 agonist activity; shares compounds with EBI2 antag; EBI2-expressing cells, agonist mode, luminescence, 60 min; 0% vehicle, 100% 7α,25-dihydroxycholesterol control; activation, % at 5 µM; 2,400 tested, under 10 active; AID 652000;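 active = activation of at least 50%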
bGal counter – inhibits E. coli beta-galactosidase, counter-screen for EBI2 antagonists; shares compounds with EBI2 antag; purified beta-galactosidase, luminescent Galacton Star, 15 min; inhibition, % at 5 µM; actives 1% (n = 2,400);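 active = replicate-average signal at least 3 plate SD below neutral wells, shown as high inhibition, flagging enzyme-inhibiting false positives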;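 note: 0% = DMSO wells with enzyme and 100% = wells lacking enzyme; higher means stronger loss of beta-gal luminescence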
* marks the source's active call; other numbers are inactive results; x = no result given.

SMILES | EBI2 antag | CXCR6 block | CCR6 antagonist | APJ antag | m5-HT2A agonist | APJ ag | EBI2 antag conf | EBI2 agonist | bGal counter
CCCN1C(=O)/C(=C/C=C2\N(CC)c3ccccc3C2(C)C)SC1=S | 37 | 20 | 34 | 15 | 2 | -12 | x | x | x
N#C/C(=C\c1ccccc1)C(=O)Nc1cc(S(=O)(=O)N2CCOCC2)ccc1N1CCCC1 | 75* | 0 | 20 | 4 | -3 | 7 | 66* | -1 | -13
COc1ccc([C@H]2CC(=O)C=C(c3ccc4ncccc4c3)C2)cc1OC | 47* | 1 | 16 | 6 | 6 | -3 | 24 | 1 | 3
CC1ON=C(c2ccccn2)N(Cc2ccc3c(c2)OCO3)C1=O (stereo not given) | 1 | 7 | x | x | -3 | x | x | x | x
CCOC(=O)N1CCN(C(=O)COc2ccc3ccccc3c2Br)CC1 | 52* | -10 | -1 | 1 | 10 | 10 | 24 | -1 | -7
NC(=O)c1cccc(-c2cnc3c(Nc4cccc(OC(F)(F)C(F)F)c4)nccn23)c1 | 45* | -7 | x | x | 0 | x | 42 | -2 | -9
COc1ccc(C(=O)N2CCN(C(=O)c3ccc(-c4ccccc4)cc3)CC2)cc1OC | 81* | 2 | 15 | 6 | 4 | 1 | 49 | 0 | 11
Cc1cc(C)c(-c2c(N)cc(Br)cc2Br)c(N)c1 | 8 | 0 | 4 | x | -6 | x | x | x | x
CCOC(=O)C1=NN(C(=O)c2ccc(OC)cc2)C(O)(c2ccc(Cl)cc2)C1 (stereo not given) | -3 | 24 | 42 | -19 | 2 | -7 | x | x | x
Cc1cccnc1C(NC(=O)C1CCN(CCCOc2ccc(F)cc2)CC1)c1ccccc1 (stereo not given) | 10 | 6 | x | x | 0 | x | x | x | x
CC(C)(C)NC(=O)C(c1ccnc2ccccc12)n1c(=O)c(-c2ccco2)nc2ccccc21 (stereo not given) | 2 | x | x | x | 0 | x | x | x | x
CCNC(=O)C1(C)CCCN(C(=O)c2cc3ccccc3s2)C1 (stereo not given) | -3 | 0 | x | x | -5 | x | x | x | x
COc1ccc(CCC(=O)N2CCN(C(=O)c3ccccc3)CC2)cc1 | 55* | 9 | 0 | 14 | 3 | 1 | 40 | 2 | -1
COc1ccc(OCC(O)CNc2ccc(Br)cc2)cc1 (stereo not given) | 76* | -1 | -3 | 0 | -1 | 0 | 52* | 0 | -9
Cc1ccc(OCC(=O)NCc2n[nH]c(=O)c3ccccc23)cc1 | 3 | 2 | -8 | 19 | -3 | -7 | x | x | x
O=C(Nc1ccc(N2CCOCC2)cc1)c1ccncc1 | -8 | -4 | -6 | 6 | 2 | 0 | x | x | x
CN(C)c1ncnc2c1ccn2C1OC(CO)C(O)C1O (stereo not given) | -11 | -1 | -8 | x | -1 | x | x | x | x
O=C(OC1CC2CC1[C@H]1CCCCN1C2=O)N1CCC(c2ccccc2)CC1 (stereo not given in full) | -13 | 3 | x | x | 2 | x | x | x | x
CCOC(=O)C1=CCC(c2cc3ccccc3[nH]2)NC1 (stereo not given) | -3 | x | x | x | -10 | x | x | x | x
CC1=NN(c2ccc(C(=O)O)cc2)C(=O)/C1=C/c1ccc(-c2ccccc2F)o1 | 41 | 7 | x | 17 | 0 | 8 | x | x | x
COc1ccc(CNC(=O)C2CCN(S(=O)(=O)c3cccc(C(F)(F)F)c3)CC2)cc1 | 54* | -6 | 10 | 5 | 1 | 1 | 38 | 0 | -16
CN(Cc1ccccc1)C(=O)[C@@H]1CCCN1 | -13 | -1 | x | x | -1 | x | x | x | x
OCC[C@@H]1C[C@H](O)[C@@H](O)[C@]2(OCCc3cc(C(F)(F)F)ccc32)O1 | -1 | 1 | x | x | -2 | x | x | x | x
CN(C)c1ccc(/C=N/NC(=S)NCc2ccccc2)cc1 | 49* | 0 | 11 | 4 | 1 | 8 | 28 | 1 | 4
COC(=O)[C@@]12C[C@@H](CC(=O)N3CCCCC3)C(=O)N(Cc3ccccc3)C1=CCC(C)(C)C2 | 3 | x | x | x | -1 | x | x | x | x
SMILES | EBI2 antag | CXCR6 block | CCR6 antagonist | APJ antag | m5-HT2A agonist | APJ ag | EBI2 antag conf | EBI2 agonist | bGal counter
CCOC(=O)C1CN(S(=O)(=O)c2ccc(C)cc2)CCN1S(=O)(=O)c1ccc(C)cc1 (stereo not given) | 44* | -3 | 13 | -7 | 4 | 3 | 8 | -1 | -13
Cc1cccc(N=Cc2cc3c(cc2[N+](=O)[O-])OCO3)c1 | 6 | -2 | -2 | -10 | 1 | -1 | x | x | x
N#Cc1ccc(C(=O)N2CCN(S(=O)(=O)c3ccc(Br)s3)CC2)cc1 | 66* | -12 | 1 | -5 | 0 | -3 | 32 | 1 | 8
COc1ccc2nccc(/C=C/c3ccnc4ccc(OC)cc34)c2c1 | 38* | -4 | 8 | 8 | 1 | -3 | -3 | 0 | -9
O=C(/C=C/c1ccc(OC2CSC2)cc1)c1ccc(Cl)cc1 | 43* | 0 | 2 | 14 | 0 | -3 | 12 | 0 | 8
N#C/C(=C/c1ccc2c(c1)OCO2)C(=O)NCCc1c[nH]c2ccccc12 | 51* | 3 | 13 | 7 | -1 | 0 | 44 | 1 | 9
COc1ccc(CCNC(=O)COc2ccc(N(C)S(=O)(=O)c3ccc(Cl)cc3)cc2)cc1 | 63* | 9 | 7 | x | -6 | x | 34 | -1 | -14
CN(CCOc1ccccc1)C(=O)C1CCC(=O)N(CCc2ccc(Cl)cc2)C1 (stereo not given) | 54* | 1 | 14 | -11 | 6 | 0 | 39 | 1 | -2
CC(=O)N1c2ccc(S(=O)(=O)NCC3CCC(C(=O)NCc4ccc(C)cc4)CC3)cc2CC1C (stereo not given) | 57* | 1 | 16 | 9 | -2 | 7 | 46 | 0 | 7
O=C(c1cc2cc(Cl)ccc2[nH]1)N1CCN(c2ccc(F)cc2)CC1 | 84* | -2 | -7 | -14 | 2 | 1 | 75* | -1 | -12
Cn1ccc2c(/C=C/c3ccc(F)cc3)cc3c(c21)C1CCC3O1 (stereo not given) | 20 | -1 | x | x | 4 | x | x | x | x
O=C(c1ccco1)N1CCN(C(=O)c2ccco2)CC1 | -7 | 8 | x | x | 11 | x | x | x | x
C/C(=N\NC(N)=S)c1ccccc1 | -5 | 4 | 6 | 0 | 5 | 0 | x | x | x
